{"source": "ChEMBL document CHEMBL4406851", "about": "“Design, synthesis and biological evaluation of cinnamic acid derivatives with synergetic neuroprotection and angiogenesis effect” (Eur J Med Chem, 2019)", "key": {"Chorioallantoic membrane": {"system": "Chorioallantoic membrane", "experiment": "Induction of angiogenesis in chicken chorioallantoic membrane assessed as increase in vascular density at 1 mg/ml measured after 48 hrs by dissecting microscopic analysis", "type": "functional, cell membranes", "settings": "Gallus gallus", "how_it_was_run": "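Fertile eggs were incubated 7 days at 37 °C and 60% humidity. A small window was opened at one end and the membrane was wetted with a drop of sterile saline. Test solution (0.5, 1 or 2 mg/mL) was applied to the allantoic membrane, with PBS for controls. After 48 h the membrane was separated from the shell, then viewed and photographed under a dissecting microscope.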"}, "SH-SY5Y [1]": {"system": "SH-SY5Y", "experiment": "Inhibition of H2O2-induced apoptosis in human SH-SY5Y cells assessed as necrotic cells at 6.25 uM preincubated for 24 hrs followed by H2O2 addition measured after 4 hrs by Annexin V-FITC/propidium iodide staining based flow cytometry (reference value: 0.9 %)", "type": "functional", "design": "scale not given: the % may be the effect or the level left", "how_it_was_run": "(§1)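 Cells were seeded at 3.5×10^4 cells/mL in 6-well plates at 37 °C, 5% CO2. Compound was added at three concentrations for 24 h, then H2O2 (4.8 mM stock solution) to model and drug wells for 4 h. Cells were collected, washed in cold PBS and resuspended in annexin-binding buffer. Staining was annexin V-FITC 10 min, then PI 5 min, in the dark, followed by flow cytometry with quadrant gating.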"}, "[2]": {"experiment": "Inhibition of H2O2-induced apoptosis in human HBMEC2 cells assessed as early apoptotic cells at 6.25 uM preincubated for 24 hrs followed by H2O2 addition measured after 4 hrs by Annexin V-FITC/propidium iodide staining based flow cytometry (reference value: 8.1 %)", "type": "functional, HBMEC-2", "design": "scale not given: the % may be the effect or the level left", "how_it_was_run": "as §1"}, "SH-SY5Y [3]": {"system": "SH-SY5Y", "experiment": "Protection against H2O2-induced apoptosis in human SH-SY5Y cells assessed as reduction in cell shrinkage at 1.56 to 6.25 uM preincubated for 24 hrs followed by H2O2 addition measured after 4 hrs by Giemsa staining based inverted phase contrast microscopic analysis", "type": "functional", "how_it_was_run": "(§2)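 Cells at 3.5×10^4 cells/mL in 24-well plates were pretreated 24 h with compound at three concentrations, then H2O2 (4.8 mM stock) for 4 h. After PBS washes, cells were fixed in 4% paraformaldehyde/70% cold ethanol for 10 min. Staining was 6% Giemsa or DAPI for 5 min in the dark. Random fields were photographed at 200× by microscope, alongside control and model groups.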"}, "HBMEC-2": {"system": "HBMEC-2", "experiment": "Protection against H2O2-induced apoptosis in human HBMEC2 cells assessed as decrease in number of irregular cells preincubated for 24 hrs followed by H2O2 addition measured after 4 hrs by DAPI staining based inverted phase contrast microscopic analysis", "type": "functional, cell-based", "how_it_was_run": "as §2"}}, "note": "Activity calls are given as the source filed them. The calls are words filed in the database; no cut-off is given here.", "data": [{"smiles": "COc1cc(CNC(=O)/C=C/c2cc(OC)c(OC)cc2OC)ccc1O", "values": [{"measurement": "Activity", "setting": "Chorioallantoic membrane", "value": "Active"}, {"measurement": "Activity", "setting": "SH-SY5Y [1]", "value": 1.1, "unit": "%"}, {"measurement": "Activity", "setting": "[2]", "value": 8.3, "unit": "%"}, {"measurement": "Activity", "setting": "SH-SY5Y [3]", "value": "Active"}, {"measurement": "Activity", "setting": "HBMEC-2", "value": "Dose-dependent effect"}]}]}
